# Measurements taken from ChEMBL document CHEMBL4619791, “3-Difluoroalkyl Quaternary Oxindoles Inhibit Macrophage Pyroptosis by Blocking Inflammasome Recruitment of Caspase-1” (ACS Med Chem Lett, 2020).
# The source made the active and inactive calls. No cut-off for these calls is given here.
# What was measured:
# J774.A1 [1] = assay: Inhibition of pyroptosis in LPS-primed immortalized mouse […] cells assessed as reduction in flagellin-induced […] secretion by ELISA; format: functional, cell-based
# Method in brief: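 J774A.1 cells stimulated with flagellin or poly(dA:dT). IL-1β release measured by ELISA. Mean ± SEM, n ≥ 3 independent experiments.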
# Mus musculus = assay: Antiinflammatory activity against LPS-induced sepsis C57BL/6J mouse model assessed as reduction in alveolar exudate at 20 mg/kg, iv administered as single dose for 1 hr prior to LPS challenge and measured after 48 hrs by hematoxylin-eosin staining based inverted microscopy analysis; format: functional, organism-based
# Caspase-1 (Homo sapiens) = biological target: T1, Caspase-1 (Homo sapiens) (UniProt P29466); assay: Inhibition of ASC-mediated caspase-1 cleavage in human THP1 cells transfected with GFP-tagged ASC at 5 uM FACS analysis; format: cell-based; conditions: THP-1
# T1 sequence (whole entry): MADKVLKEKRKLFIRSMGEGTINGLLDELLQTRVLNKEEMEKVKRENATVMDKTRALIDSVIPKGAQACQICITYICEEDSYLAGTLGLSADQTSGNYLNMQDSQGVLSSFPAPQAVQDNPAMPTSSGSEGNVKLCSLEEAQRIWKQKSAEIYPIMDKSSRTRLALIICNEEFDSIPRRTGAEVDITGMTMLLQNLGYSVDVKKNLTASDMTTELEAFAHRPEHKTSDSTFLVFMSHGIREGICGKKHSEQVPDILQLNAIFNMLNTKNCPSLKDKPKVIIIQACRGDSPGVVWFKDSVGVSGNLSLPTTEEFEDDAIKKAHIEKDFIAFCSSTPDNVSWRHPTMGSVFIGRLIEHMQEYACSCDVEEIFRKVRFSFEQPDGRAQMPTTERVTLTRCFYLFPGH
# J774.A1 [2] = assay: Inhibition of pyroptosis in LPS-primed immortalized mouse […] cells followed by subsequent nigericin stimulation by imaging analysis; format: functional, cell-based
# Caspase-1 (Mus musculus) = biological target: T2, Caspase-1 (Mus musculus) (UniProt P29452); assay: Inhibition of caspase-1 activity in LPS-primed immortalized mouse […] cells assessed as reduction in nigericin-induced caspase-1 cleavage at 5 uM by Western blot analysis; format: cell-based; conditions: J774.A1
# T2 sequence (whole entry): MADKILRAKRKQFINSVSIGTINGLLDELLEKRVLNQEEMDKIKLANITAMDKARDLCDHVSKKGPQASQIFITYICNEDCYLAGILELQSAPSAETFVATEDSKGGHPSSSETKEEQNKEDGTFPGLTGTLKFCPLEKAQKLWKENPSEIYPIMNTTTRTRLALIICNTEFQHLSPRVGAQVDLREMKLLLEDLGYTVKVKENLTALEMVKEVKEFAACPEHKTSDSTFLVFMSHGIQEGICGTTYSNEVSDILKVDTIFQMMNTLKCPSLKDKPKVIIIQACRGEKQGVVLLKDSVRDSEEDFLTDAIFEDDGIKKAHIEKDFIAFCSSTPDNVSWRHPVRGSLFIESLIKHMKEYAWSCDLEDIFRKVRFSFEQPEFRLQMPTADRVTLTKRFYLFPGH
# Method in brief: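 Western blot of full-length and cleaved caspase-1 and caspase-8 in J774A.1 cells after nigericin, with tubulin as loading control. Bands quantified as bar graphs.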
# J774.A1 [3] = assay: Inhibition of pyroptosis cell death in LPS-primed immortalized mouse […] cells assessed as effect on nigericin-induced cell morphological changes by propidium iodide staining based confocal microscopy; format: functional
# Method in brief: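 Primary BMDM and J774A.1 cells treated with LPS and nigericin. Swelling, bubble formation and propidium iodide uptake visualized by epifluorescence microscopy.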
# [4] = biological target: T3, Gasdermin-D (Mus musculus) (UniProt Q9D8T2); assay: Inhibition of GSDMD cytosol-plasma membrane translocation in LPS-primed immortalized mouse […] cells at 5 uM followed by subsequent nigericin stimulation by immunofluorescence assay; format: cell-based; conditions: J774.A1
# T3 sequence (whole entry): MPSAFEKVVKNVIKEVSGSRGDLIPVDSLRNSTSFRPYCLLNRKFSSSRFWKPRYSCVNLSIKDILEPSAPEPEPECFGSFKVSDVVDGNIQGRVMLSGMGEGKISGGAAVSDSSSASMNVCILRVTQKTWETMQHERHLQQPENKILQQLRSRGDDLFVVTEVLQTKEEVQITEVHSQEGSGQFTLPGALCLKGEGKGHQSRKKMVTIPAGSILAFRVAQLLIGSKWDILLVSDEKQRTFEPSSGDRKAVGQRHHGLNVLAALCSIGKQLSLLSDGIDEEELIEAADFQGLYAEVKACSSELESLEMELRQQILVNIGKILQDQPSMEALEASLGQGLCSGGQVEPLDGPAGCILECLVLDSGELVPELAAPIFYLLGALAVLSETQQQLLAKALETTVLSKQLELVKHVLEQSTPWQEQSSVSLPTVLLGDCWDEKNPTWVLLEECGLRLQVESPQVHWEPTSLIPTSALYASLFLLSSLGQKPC
# Method in brief: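 Macrophages were LPS-primed, then stimulated with nigericin, in immortalized and primary cells. Anti-GSDMD immunofluorescence, with line-intensity histograms of cytosol versus plasma-membrane localization. Mean ± SEM, n ≥ 3 independent experiments.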
# Danio rerio = organism: Danio rerio; assay: Antiinflammatory immunity against LPS-induced sepsis in […]:eGFP zebrafish larva assessed as decrease in macrophage infiltration in intestine at 5 uM measured at 7 dpf by confocal microscopic analysis; format: functional, organism-based
# Method in brief: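 Zebrafish sepsis model using Tg(mpeg1:eGFP) larvae with GFP-labelled macrophages, treated at 5 μM. Intestine imaged by confocal microscopy at 7 days post fertilization, and macrophages counted in the imaged region.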
# [5] = biological target: T4, Gastrin/cholecystokinin type B receptor (Mus musculus) (UniProt P56481); assay: Antagonist activity at CCKB receptor in immortalized mouse […] cells assessed as inhibition of nigericin-induced pyroptosis at 5 uM; format: cell-based; conditions: J774.A1
# T4 sequence (whole entry): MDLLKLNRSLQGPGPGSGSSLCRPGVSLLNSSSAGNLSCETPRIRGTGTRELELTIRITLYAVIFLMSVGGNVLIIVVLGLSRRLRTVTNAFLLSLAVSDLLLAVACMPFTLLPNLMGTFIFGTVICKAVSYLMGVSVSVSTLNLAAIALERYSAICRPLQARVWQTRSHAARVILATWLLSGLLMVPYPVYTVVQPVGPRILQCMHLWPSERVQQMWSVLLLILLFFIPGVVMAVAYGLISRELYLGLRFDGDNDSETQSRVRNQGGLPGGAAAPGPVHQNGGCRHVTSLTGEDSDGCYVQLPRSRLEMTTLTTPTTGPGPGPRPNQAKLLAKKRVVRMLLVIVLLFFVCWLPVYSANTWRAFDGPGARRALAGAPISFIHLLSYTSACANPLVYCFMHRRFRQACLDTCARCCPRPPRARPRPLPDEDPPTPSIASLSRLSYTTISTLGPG
# Method in brief: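 CCKB antagonists netazepide and proglumide were given to immortalized macrophages, with pyroptosis induced by nigericin.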
smiles,measurement,setting,value
CCOC(CN1C(=O)C(NC(=O)Nc2ccc(C)cc2)(C(F)(F)C(=O)Nc2ccc(C)cc2)c2ccccc21)OCC (centres undefined),inhibition,J774.A1 [1],Active
same,Activity,Mus musculus,Active
same,inhibition,Caspase-1 (Homo sapiens),Active
same,EC50,J774.A1 [2],5.5 µM
same,inhibition,Caspase-1 (Mus musculus),Active
same,inhibition,J774.A1 [3],Active
same,inhibition,[4],Active
same,Activity,Danio rerio,Active
same,Activity,[5],inactive
